From ChEMBL document CHEMBL3632581, “Dimers of Melampomagnolide B Exhibit Potent Anticancer Activity against Hematological and Solid Tumor Cells” (J Med Chem, 2015)

Columns and labels:
SK-MEL-28 = assay: Cytotoxicity against human SK-MEL-28 cells after 48 hrs by SRB assay; type: functional; details: SK-MEL-28, 48 h
In short: (§1)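 NCI-60 five-dose screen at 10−8 to 10−4 M. Cells were plated at 5,000–40,000/well in RPMI 1640 with 5% FBS and 2 mM L-glutamine, then preincubated 24 h, and time-zero plates were TCA-fixed. Compound was added from DMSO stocks and exposed 48 h at 37 °C. Cells were TCA-fixed, SRB-stained, and read at 515 nm. LC50 is the concentration halving the cell population through cell death.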

SK-MEL-5 = assay: Cytotoxicity against human SK-MEL-5 cells after 48 hrs by SRB assay; type: functional; details: SK-MEL-5, 48 h; in short: as §1
[1] = Cytotoxicity against hematopoietic progenitor cells isolated from human umbilical cord blood by annexin V staining-based flow cytometric analysis; type: cell-based
In short: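 Cord-blood mononuclear cells from Ficoll-Paque were plated in serum-free medium, with drug from a DMSO stock (≤0.5% DMSO final). Cells were stained for CD34, CD45 and annexin V. The non-apoptotic fraction (annexin V-negative within the CD34+CD45dim compartment) was normalized to vehicle, and EC50 was fitted where possible. Triplicate.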

ACHN = assay: Cytotoxicity against human ACHN cells after 48 hrs by SRB assay; type: functional; in short: as §1
786-0 = assay: Cytotoxicity against human 786-0 cells after 48 hrs by SRB assay; type: functional; details: 786-0, 48 h; in short: as §1
HT-29 = assay: Cytotoxicity against human HT-29 cells after 48 hrs by SRB assay; type: functional; details: HT-29, 48 h; in short: as §1
[2] = Antileukemic activity against human AML04 cells after 24 hrs by annexin V/7-AAD staining-based flow cytometric analysis; type: functional, cell-based
In short: (§2)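 Primary AML specimens from consenting donors, isolated by Ficoll-Paque gradient and sometimes cryopreserved. Cells were held 1 h in serum-free IMDM with 20% BIT 9500, LDL and β-mercaptoethanol before drug (DMSO stock diluted in PBS, ≤0.5% DMSO final). Exposure was 24 h over 0.5-10 μM. Annexin V/7-AAD double-negative cells, normalized to vehicle, gave the EC50. Run in triplicate.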

[3] = Cytotoxicity against human EKVX cells after 48 hrs by SRB assay; type: functional; in short: as §1
CCRF-CEM = assay: Cytotoxicity against human CCRF-CEM cells after 48 hrs by SRB assay; type: functional; in short: as §1
NCI-H522 = assay: Cytotoxicity against human NCI-H522 cells after 48 hrs by SRB assay; type: functional; details: NCI-H522, 48 h; in short: as §1
SF-539 = assay: Cytotoxicity against human SF539 cells after 48 hrs by SRB assay; type: functional; details: SF-539, 48 h; in short: as §1
OVCAR-5 = assay: Cytotoxicity against human OVCAR5 cells after 48 hrs by SRB assay; type: functional; details: OVCAR-5, 48 h; in short: as §1
MDA-MB-468 = assay: Cytotoxicity against human MDA-MB-468 cells after 48 hrs by SRB assay; type: functional; details: MDA-MB-468, 48 h; in short: as §1
K562 = assay: Cytotoxicity against human K562 cells after 48 hrs by SRB assay; type: functional; details: K562, 48 h; in short: as §1
RPMI-8226 = assay: Cytotoxicity against human RPMI8226 cells after 48 hrs by SRB assay; type: functional; details: RPMI-8226, 48 h; in short: as §1
Malme-3M = assay: Cytotoxicity against human MALME-3M cells after 48 hrs by SRB assay; type: functional; in short: as §1
A498 = assay: Cytotoxicity against human A498 cells after 48 hrs by SRB assay; type: functional; details: A498, 48 h; in short: as §1
OVCAR-3 = assay: Cytotoxicity against human OVCAR3 cells after 48 hrs by SRB assay; type: functional; details: OVCAR-3, 48 h; in short: as §1
UACC-257 = assay: Cytotoxicity against human UACC257 cells after 48 hrs by SRB assay; type: functional; details: UACC-257, 48 h
In short: (§3)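 NCI-60 screen: cells grown in RPMI 1640 with 5% FBS and 2 mM L-glutamine, plated at 5,000–40,000 cells/well by doubling time, and preincubated 24 h at 37 °C before drug. Drug was diluted from DMSO stock and given at five concentrations, 10−4 to 10−8 M, for 48 h. Cells fixed with cold TCA, SRB stained, OD read at 515 nm against time-zero and vehicle plates. LC50 taken as the concentration that halves cell population through cell death.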

HL-60(TB) = assay: Cytotoxicity against human HL-60(TB) cells after 48 hrs by SRB assay; type: functional; details: HL-60, 48 h; in short: as §1
T47D = assay: Cytotoxicity against human T47D cells after 48 hrs by SRB assay; type: functional; in short: as §3
UO-31 = assay: Cytotoxicity against human UO31 cells after 48 hrs by SRB assay; type: functional; details: UO-31, 48 h; in short: as §3
SF-268 = assay: Cytotoxicity against human SF268 cells after 48 hrs by SRB assay; type: functional; details: SF-268, 48 h; in short: as §1
SW-620 = assay: Cytotoxicity against human SW620 cells after 48 hrs by SRB assay; type: functional; details: SW-620, 48 h; in short: as §3
BT-549 = assay: Cytotoxicity against human BT549 cells after 48 hrs by SRB assay; type: functional; details: BT-549, 48 h; in short: as §1
HOP-92 = assay: Cytotoxicity against human HOP92 cells after 48 hrs by SRB assay; type: functional; details: HOP-92, 48 h; in short: as §1
M14 = assay: Cytotoxicity against human M14 cells after 48 hrs by SRB assay; type: functional; details: M14, 48 h; in short: as §1
COLO 205 = assay: Cytotoxicity against human COLO205 cells after 48 hrs by SRB assay; type: functional; details: COLO 205, 48 h; in short: as §1
[4] = Antileukemic activity against human AML02 cells after 24 hrs by annexin V/7-AAD staining-based flow cytometric analysis; type: functional, cell-based; in short: as §2
[5] = Antileukemic activity against human M9-ENL1 cells after 24 hrs by annexin V/7-AAD staining-based flow cytometric analysis; type: functional, cell-based
In short: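 M9-ENL1 cells in alpha-MEM with 5% human plasma, 20% FBS, SCF, IL-3, IL-7 and FLT3. Drug came from a DMSO stock diluted in PBS (≤0.5% DMSO final), for 24 h over 0.5-10 μM. Cells negative for both annexin V and 7-AAD were taken as non-apoptotic and normalized to vehicle. EC50 read from dose-response curves, triplicate.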

[6] = Antileukemic activity against human AML03 cells after 24 hrs by annexin V/7-AAD staining-based flow cytometric analysis; type: functional, cell-based; in short: as §2
[7] = read-out: LC50 (the source's name)

For C=C1C(=O)O[C@H]2[C@H]1CC/C(COC(=O)NCCCCCCCCNC(=O)OC/C1=C/CC[C@@]3(C)O[C@H]3[C@H]3OC(=O)C(=C)[C@@H]3CC1)=C\CC[C@@]1(C)O[C@@H]21, the GI50 (SK-MEL-28) was 200 nM, the CC50 (SK-MEL-28; [7]) was 2120 nM and the GI50 (SK-MEL-5) was 1210 nM. For the same compound, the CC50 (SK-MEL-5; [7]) was 5530 nM, the EC50 [1] was > 10000 nM and the GI50 (ACHN) was 250 nM. It also gave a CC50 (ACHN; [7]) of 2850 nM, a GI50 (786-0) of 240 nM and a CC50 (786-0; [7]) of 2930 nM. The GI50 (HT-29) was 220 nM, the CC50 (HT-29; [7]) was 2270 nM and the EC50 [2] was 3700 nM. For the same compound, the GI50 [3] was 1190 nM, the CC50 [3, 7] was 4990 nM and the GI50 (CCRF-CEM) was 250 nM. For the same compound, the CC50 (CCRF-CEM; [7]) was > 100000 nM, the GI50 (NCI-H522) was 180 nM and the CC50 (NCI-H522; [7]) was 890 nM. For the same compound, the GI50 (SF-539) was 230 nM, the CC50 (SF-539; [7]) was 2260 nM and the GI50 (OVCAR-5) was 260 nM. It also gave a CC50 (OVCAR-5; [7]) of 4040 nM, a GI50 (MDA-MB-468) of 190 nM and an LC50 (MDA-MB-468) of 1500 nM. The GI50 (K562) was 340 nM, the CC50 (K562; [7]) was > 100000 nM and the GI50 (RPMI-8226) was 250 nM. The CC50 (RPMI-8226; [7]) was > 100000 nM, the GI50 (Malme-3M) was 190 nM and the CC50 (Malme-3M; [7]) was 920 nM. The GI50 (A498) was 1690 nM, the CC50 (A498; [7]) was 5830 nM and the GI50 (OVCAR-3) was 330 nM. For the same compound, the CC50 (OVCAR-3; [7]) was 3320 nM, the GI50 (UACC-257) was 840 nM and the CC50 (UACC-257; [7]) was 8510 nM. The GI50 (HL-60(TB)) was 260 nM, the CC50 (HL-60(TB); [7]) was > 100000 nM and the GI50 (T47D) was 320 nM. The CC50 (T47D; [7]) was > 100000 nM, the GI50 (UO-31) was 880 nM and the CC50 (UO-31; [7]) was 4900 nM. For the same compound, the GI50 (SF-268) was 990 nM, the CC50 (SF-268; [7]) was 7240 nM and the GI50 (SW-620) was 230 nM. It also gave a CC50 (SW-620; [7]) of 3370 nM, a GI50 (BT-549) of 250 nM and an LC50 (BT-549) of 3570 nM. The GI50 (HOP-92) was 170 nM, the CC50 (HOP-92; [7]) was 2290 nM and the GI50 (M14) was 270 nM. The CC50 (M14; [7]) was 4530 nM, the GI50 (COLO 205) was 300 nM and the CC50 (COLO 205; [7]) was 3990 nM. For the same compound, the EC50 [4] was 1200 nM, the EC50 [5] was 2000 nM and the EC50 [6] was 2900 nM.
